Source: PubChem (several laboratories)
UCH37 inh – human UCH37 deubiquitinating enzyme inhibition. purified proteasome/UCH37, Ub-AMC cleavage fluorescence. 330,000 compounds, 0.33% hits. inhibition, % (concentration not given with the values);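 active = mean inhibition over replicate wells above about 20%, limit read from the data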
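Schedule: 30 min plus 25 min, room temperature / Material: human UCH37 within purified proteasomes / Technique: AMC fluorescence intensity at 355/460 nm / Buffer or medium: pH 7.4 Tris-HCl (50 mM) with ovalbumin, ATP-MgCl2, DTT / Controls: wells without proteasome as full block, compound-free enzyme plus substrate as uninhibited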
PG9 binder – binds the HIV-1 gp120 antibody PG9 | TR-FRET gp120-PG9 antibody binding | 360,000 compounds, 0.43% hits | inhibition, % at 6.7 µM | AID 624416; in the data active = inhibition above about 8.5%
Yeast superoxide – lowers age-related superoxide in aged yeast cells | S. cerevisiae aged cells, superoxide DHE fluorescence; active compounds read low | superoxide response (% of plate mean), % at 10 µM | AID 2690 | 330,000 compounds, 0.18% hits;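 active = superoxide response under a set limit, about three screen SD below normal, cut at about 65% in these data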;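 also: yeast aged for seven days with compound at 30 °C before DHE staining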
Rce1 inhib – inhibitors of yeast Ras-converting enzyme | yeast membranes, quenched prenylated peptide cleavage fluorescence | calls only | 290,000 compounds, 0.27% hits | AID 2563;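 active = fall in fluorescence gain of 50% or more versus controls, with final raw signal at or below 3038400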
Target sequence (Q03530 whole entry, looked up): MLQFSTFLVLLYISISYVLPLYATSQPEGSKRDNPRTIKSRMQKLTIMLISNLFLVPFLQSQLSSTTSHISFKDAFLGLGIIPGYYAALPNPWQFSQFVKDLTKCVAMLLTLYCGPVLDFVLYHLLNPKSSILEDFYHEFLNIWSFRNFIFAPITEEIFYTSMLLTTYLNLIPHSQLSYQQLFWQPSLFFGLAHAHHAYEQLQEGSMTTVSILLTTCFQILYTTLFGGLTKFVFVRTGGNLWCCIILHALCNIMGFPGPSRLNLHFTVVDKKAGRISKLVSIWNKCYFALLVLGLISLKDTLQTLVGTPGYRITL
beta cell repl – inducers of beta-cell replication in MIN6 cells. 330,000 compounds, 0.29% hits. proliferation, % at 10 µM. MIN6 cells proliferation, ATPlite luminescence, 48 h; cells starved in 0.2% serum; 100% = growth in 10% serum;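 active = compounds whose signal lies at least 3.5 SD above the mean of all wells on their plate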
NR1D1 modulator – modulators of human Rev-erb alpha DNA binding | activity, % at 10 µM | P20393 | Rev-erbα–FITC-DNA binding, fluorescence polarization, 90 min | AID 1259318 | 370,000 compounds, 0.79% hits;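 active = activity above about 14%, limit read from the data; passing the limit was not always enough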
PG9 binder conf – PG9 antibody binding, confirmed | shares compounds with PG9 binder | TR-FRET PG9 antibody binding, biochemical | inhibition, % at 6.7 µM | 1,500 compounds, 90% hits | AID 651571; in the data active = inhibition above about 9%
PGV04 Ab binding – binds control antibody PGV04 in PG9 binder counter-screen; AID 651604; inhibition, % at 6.7 µM; TR-FRET PGV04 antibody-gp120 binding, biochemical; shares compounds with PG9 binder; 1,500 compounds, 95% hits; in the data active = inhibition above about 9.5%
NR1D1 mod conf – Rev-erb alpha (human) modulation, hit confirmation | shares compounds with NR1D1 modulator | activation, % at 25 µM | AID 1259319 | 3,000 compounds, 61% hits | Rev-erb alpha FITC-DNA binding, fluorescence polarization, 90 min;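 active = activation at or above a set limit, or at least 3 SD above the negative control mean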
RORg counter – counter-screen for Rev-erb alpha modulators: RORgamma DNA binding | shares compounds with NR1D1 modulator | purified RORgamma protein-FITC-DNA binding, fluorescence polarization | IC50, µM | 910 compounds, 8% hits;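 active = Compounds whose fitted half-maximal concentration for disrupting protein-DNA binding is below 10 micromolar; the record names Rev-erb in its text, so the target is in doubt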
A number is an active result; - = inactive; . = no result given. Compounds with a hit are over-represented: about 1.9% of the library has one in this group of screens.

SMILES	UCH37 inh	PG9 binder	Yeast superoxide	Rce1 inhib	beta cell repl	NR1D1 modulator	PG9 binder conf	PGV04 Ab binding	NR1D1 mod conf	others
Cc1ccc(-c2cc3ncc(C#N)c(N)n3n2)cc1	-	37	-	-	-	47	48	63	-
COc1cc(NC(=O)CC(C)=NNC(=O)c2cccs2)c(OC)cc1Cl	-	.	.	.	.	.	.	.	.
CC(=O)Oc1ccc(C=NNC(=O)C2CCCN2S(=O)(=O)c2ccc(Cl)cc2)cc1 (stereo not given)	-	.	.	.	.	.	.	.	.
CC(C)C(=O)Nc1cccc(C(=O)OCC(=O)c2ccc(Cl)cc2Cl)c1	-	53	-	-	-	19	40	58	-
Cn1c(NC(=O)c2cccc(Cn3cc(Cl)cn3)c2)nc2ccccc21	-	51	-	-	-	25	37	53	-
Cc1cccc(-c2nc(C#N)c(N3CCC(C)CC3)o2)c1	-	-	-	-	-	-	.	.	.
Cc1ccc(NN=C(Sc2nnnn2-c2ccccc2)C(=O)c2ccccc2)cc1	-	.	.	.	.	.	.	.	.
N#Cc1c(N)nc(SCC(=O)NCc2ccc3c(c2)OCO3)c(C#N)c1-c1cccs1	-	50	-	-	-	85	23	40	54	RORg counter=-
CC(CC(=O)Nc1ccc2c(c1)c(=O)n(C)n2-c1ccc2ccccc2c1)C(F)(F)F (stereo not given)	.	24	.	.	.	20	17	24	22
CCOC(=O)N1CCC(NC(=O)c2ccc3c(c2)sc2nc(-c4ccccc4)cn23)CC1	-	21	-	.	-	63	21	38	41
CN=C1CC(C)(C)CC(=O)/C1=C(\O)CCCN1C(=O)c2ccccc2C1=O	-	.	.	.	.	.	.	.	.
CCOc1ccc2nc(NCCNC(=O)Nc3cccc(C)c3)c(C#N)cc2c1	-	9.8	-	-	-	-	15	32	.
Cc1ccccc1Cn1cc(NC(=O)c2nc3ncccn3n2)cn1	-	-	-	-	-	-	.	.	.
Cc1ccc(C(=O)N/N=C/C=C/c2ccccc2)o1	.	-	-	-	-	-	.	.	.
CCOc1ccccc1-c1nc(-c2cc3ccc(C)cc3[nH]c2=O)no1	-	18	-	.	-	66	13	27	44
COc1ccc(-n2nc(C(=O)NCC(=O)NCc3ccc(F)cc3)c3ccccc3c2=O)cc1OC	-	28	-	-	-	54	34	49	39	RORg counter=-
CN(C)c1ccc(C(C(=O)NCC2CCCO2)N(C(=O)c2snc(C(N)=O)c2N)c2ccc3c(c2)OCO3)cc1 (stereo not given)	.	-	-	-	-	-	.	.	.
CCOc1ccccc1OCC(=O)Nc1cc(C)on1	-	-	-	.	-	-	.	.	.
O=C(NCc1ccc2c(c1)OCO2)c1ccc2c(c1)OCO2	-	-	-	-	-	-	.	.	.
CCOC(=O)c1ccc(NC(=O)CN2CCN(Cc3ccccc3)CC2)cc1	-	-	-	-	-	-	.	.	.
COc1ccc(-c2nc(NC(=O)c3ccc(OCC(=O)Nc4ccc(F)cc4)c(OC)c3)sc2C)cc1	-	81	-	-	-	180	69	82	154	RORg counter=-
CCn1c(SCC(=O)NCc2ccco2)nc2ccccc2c1=O	-	-	-	-	-	-	.	.	.
COc1ccccc1-c1cc(C(=O)NN=Cc2cnn(C)c2C)c2ccccc2n1	-	.	.	.	.	.	.	.	.
Cc1ccc(C=NNC(=O)C2CCN(Cc3ccc(F)cc3Cl)CC2)o1	-	.	.	.	.	.	.	.	.
CC1CN(S(=O)(=O)c2cc(C(=O)NCCC3=CCCCC3)ccc2Cl)CC(C)O1 (stereo not given)	-	-	-	-	-	-	.	.	.
CC(=O)NCCNc1nc2c(-c3cccc(C(F)(F)F)c3)nnn2c2ccccc12	-	25	-	-	-	69	15	57	-
CCOC(=O)C1=C(C)N=c2sc(=Cc3cc(OC)c(OC)c(OC)c3)c(=O)n2C1/C=C/c1ccccc1 (stereo not given)	-	.	.	.	.	.	.	.	.
Cc1ccccc1NC(=O)c1sc(NC(=O)COc2ccccc2)c(C#N)c1C	-	34	-	-	-	74	37	53	58	RORg counter=-
